The source of these data is ChEMBL document CHEMBL1148860, “A non-toxic Hsp90 inhibitor protects neurons from Abeta-induced toxicity” (Bioorg Med Chem Lett, 2007).

Data set [1] is described as follows: Cytotoxicity against rat neuronal cells at 10 uM after 24 hrs. In kind it is cell-based. The note with it: neuron. An outline of the steps: (§1)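 Neuronal cultures given compound alone (10 µM) or DMSO vehicle. Viability read at 24 h and after 72 h. Percentage surviving neurons taken from three separate experiments, mean ± SE.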
For data set [2], the system named is SK-BR-3. Description: Antiproliferative activity against SKBR3 cells. In kind it is functional, cell-based. Conditions: Homo sapiens. An outline of the steps: (§2)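 MCF-7 and SkBr3 cells incubated with compound over a range of concentrations up to 100 µM. Viable cells quantitated by MTS/PMS assay. Triplicate wells per experiment, three independent experiments; IC50 from dose–response, values as means ± SE.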

Data set [3] relates to MCF7. Description: Antiproliferative activity against MCF7 cells. In kind it is functional, cell-based. The note with it: Homo sapiens. The procedure, abridged:
as §2

The test system of data set [4] is SK-BR-3. Briefly: Antiproliferative activity against SKBR3 cells upto 100 uM. In kind it is functional, cell-based. Conditions: Homo sapiens. An outline of the steps: as §2
The subject of data set [5] is MCF7. Briefly: Antiproliferative activity against MCF7 cells upto 100 uM. Conditions: Homo sapiens. In kind it is functional, cell-based. An outline of the steps:
as §2

The test system of data set [6] is Cortical neurone. Briefly: Inhibition of beta-amyloid (1-42)-induced toxicity in embryonic rat brain primary cortical neurons after 48 hrs. In kind it is functional, tissue-based. An outline of the steps:
(§3)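 Primary cortical neurons pretreated with compound at a series of concentrations, then challenged with Aβ25–35 (10 µM), or Aβ1–42 in fewer cultures. Neurons labelled with calcein-AM (live) and propidium iodide (dead) and counted in several fields by fluorescence microscopy. EC50 taken from percentage survival.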

For data set [7], the system named is Cortical neurone. Description: Inhibition of beta-amyloid (25-35)-induced toxicity in embryonic rat brain primary cortical neurons after 48 hrs. In kind it is functional, tissue-based. An outline of the steps:
as §3

In data set [8] the test system is Cerebral cortex neuron. Briefly: Increase in Hsp70 level in rat primary cortical neurons at 0.2 uM after 48 hrs. In kind it is functional, cell-based. An outline of the steps: (§4)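 Primary cortical neurons incubated 48 h with compound, concentrations from 1 nM to 10 µM. Hsp70 levels measured against DMSO controls.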
For data set [9], the system named is Cerebral cortex neuron. Briefly: Increase in Hsp70 level in rat primary cortical neurons at 1 nM after 48 hrs relative to control. In kind it is functional, cell-based. The procedure, abridged: as §4
Data set [10] in a line: Cytotoxicity against rat neuronal cells at 10 uM after 72 hrs. In kind it is cell-based. Conditions: neuron. An outline of the steps:
as §1

For data set [11], the system named is LNCaP. Description: Induction of Hsp90 protein in LNCap cells expressing mutated androgen receptor at 10 nM. In kind it is functional, cell-based. The note with it: Homo sapiens. The procedure, abridged: (§5)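 LNCaP prostate cancer cells, which carry a mutated androgen receptor, exposed to compound from 10 nM upward. Hsp90 induction and loss of client proteins AR and AKT assessed.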

The subject of data set [12] is LNCaP. Briefly: Degradation of Hsp90 client protein androgen receptor in LNCap cells upto 1 uM. In kind it is functional, cell-based. The note with it: Homo sapiens. The procedure, abridged:
as §5

Data set [13] deals with LNCaP. Description: Degradation of Hsp90 client protein AKT in LNCap cells upto 1 uM. In kind it is functional, cell-based. Conditions: Homo sapiens. The procedure, abridged: as §5
In another data set the test system is BMEC. Description: Permeability across BMECs. In kind it is ADME, cell-based, Bos taurus. The note with it: cattle, TDE = time-dependent effect. The procedure, abridged: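 Primary bovine BMEC monolayers mounted in a side-by-side diffusion chamber. Compound in the receiving chamber sampled over time, up to 90 min.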

Active and inactive are the calls of the source. The rule behind the calls is not given here.

As to `COC1=C2C[C@@H](C)C[C@H](OC)[C@H](O)[C@@H](C)/C=C(\C)[C@H](OC(N)=O)[C@@H](OC)/C=C\C=C(/C)C(=O)NC(=CC1=O)C2=O` [GELDANAMYCIN], the Activity result is “Active” in [1], “Dose-dependent effect” with SK-BR-3 [2] and “Dose-dependent effect” with MCF7 [3].

`CO[C@H]1[C@H](O)[C@@H](O)[C@H](Oc2ccc3cc(NC(C)=O)c(=O)oc3c2)OC1(C)C`: the outcome in the data set on SK-BR-3 [4], in the data set with MCF7 [5], in the data set on LNCaP [12] and with LNCaP [13] was inactive. In addition, the outcome with Cortical neurone [6], with Cortical neurone [7], in the data set on Cerebral cortex neuron [8], with Cerebral cortex neuron [9] and in the data set on LNCaP [11] was Active. The results for the Activity entry (in data set [10]; in the data set on BMEC) were “Not Active” and “tde”, respectively.
